Measurements: ChEMBL document CHEMBL1133628, “Nonnucleoside human cytomegalovirus inhibitors: synthesis and antiviral evaluation of (chlorophenylmethyl)benzothiadiazine dioxide derivatives” (J Med Chem, 2000)

How the values were obtained:
HEL [1] = experiment: In vitro alteration in cell morphology in HEL cells.; assay type: functional; settings: Homo sapiens
Method in brief: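 Normal HEL cells exposed to compounds and examined microscopically; minimum cytotoxic concentration is the lowest giving a detectable change in cell morphology. Duplicate assays.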

Human alphaherpesvirus 3 [2] = experiment: In vitro inhibition of Thymidine Kinase-Varicella-Zoster Virus(OKA) plaque formation.; assay type: functional, organism-based; settings: Human alphaherpesvirus 3, oka
Method in brief: (§1)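 Confluent HEL fibroblasts infected with VZV at 20 PFU; after a 2-h adsorption, residual virus removed and cells incubated in MEM with 2% FCS containing serial 5-fold compound dilutions, in duplicate. Fixed with ethanol after 5 days at 37 °C, 5% CO2, then Giemsa-stained; plaques counted microscopically. IC50 read graphically from plaque number (% of control); mean of two independent experiments.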

Human betaherpesvirus 5 [3] = experiment: In vitro inhibition of HCMV (AD-169) plaque formation.; assay type: functional, organism-based
Method in brief: (§2)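 Confluent HEL fibroblasts infected with HCMV at 100 PFU of cell-free virus; after a 2-h adsorption, residual virus removed and cells incubated in MEM with 2% FCS containing serial 5-fold compound dilutions, in duplicate. Fixed with ethanol after 7 days at 37 °C, 5% CO2, then Giemsa-stained; cytopathic effect scored microscopically. IC50 read graphically from % cytopathicity; mean of two experiments.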

[4] = test system: Human immunodeficiency virus 1; experiment: In vitro inhibition of HIV-1(IIIB) cytopathicity in CEM cells.; assay type: functional, organism-based; settings: Human immunodeficiency virus 1, CCRF-CEM
Method in brief: (§3)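 CEM cells at 4×10^5 cells/mL infected with HIV-1 IIIB or HIV-2 ROD (stocks from MT-4 supernatants) at ~100 CCID50/mL, then immediately mixed with compound dilutions. Giant cell formation scored microscopically after 4 days; EC50 is the concentration inhibiting it by 50%. Triplicate assays.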

HEL [5] = experiment: Inhibition of cell growth in HEL cells.; assay type: functional; settings: Homo sapiens
Method in brief: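 HEL fibroblasts seeded at 5×10^3 cells/well and left to proliferate 24 h, then given compound dilutions in duplicate. Incubated 3 days at 37 °C, 5% CO2; cells counted with a Coulter counter. CC50 is the concentration reducing cell growth by 50%.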

Human betaherpesvirus 5 [6] = experiment: In vitro inhibition of HCMV (Davis) plaque formation.; assay type: functional, organism-based; method in brief: as §2
[7] = test system: Human immunodeficiency virus 2; experiment: In vitro inhibition of HIV-2(ROD) cytopathicity in CEM cells.; assay type: functional, organism-based; settings: Human immunodeficiency virus 2, CCRF-CEM; method in brief: as §3
Human alphaherpesvirus 3 [8] = experiment: In vitro inhibition of Thymidine Kinase deficient Varicella Zoster Virus (YS/R) plaque formation.; assay type: functional, organism-based; method in brief: as §1
Human alphaherpesvirus 3 [9] = experiment: In vitro inhibition of Thymidine Kinase deficient Varicella Zoster Virus (07/1) plaque formation.; assay type: functional, organism-based; method in brief: as §1
CCRF-CEM = experiment: In vitro inhibition of CEM cell proliferation.; assay type: functional; settings: Homo sapiens
Method in brief: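 CEM cell proliferation measured alongside the HIV assays; CC50 is the concentration reducing CEM cell proliferation by 50%.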

Human alphaherpesvirus 3 [10] = experiment: In vitro inhibition of Thymidine Kinase-Varicella Zoster Virus(YS) plaque formation.; assay type: functional, organism-based; method in brief: as §1

Compound	MCC (HEL [1])	IC50 (Human alphaherpesvirus 3 [2])	IC50 (Human betaherpesvirus 5 [3])	EC50 [4]	CC50 (HEL [5])	IC50 (Human betaherpesvirus 5 [6])	EC50 [7]	IC50 (Human alphaherpesvirus 3 [8])	IC50 (Human alphaherpesvirus 3 [9])	CC50 (CCRF-CEM)	IC50 (Human alphaherpesvirus 3 [10])
O=S1(=O)N=C(OCc2ccccc2)c2ccccc2N1Cc1ccc(Cl)c(Cl)c1	200 µM	> 50 µM	> 50 µM	> 10 µM	> 200 µM	> 50 µM	> 10 µM	> 50 µM	> 50 µM	30.5 µM	> 20 µM
O=C1c2ccccc2N(Cc2ccccc2Cl)S(=O)(=O)N1COCc1ccccc1	200 µM	> 50 µM	10 µM	> 10 µM	> 50 µM	10 µM	> 10 µM	8 µM	> 50 µM	22.2 µM	> 50 µM
O=C1c2ccccc2N(Cc2ccccc2Cl)S(=O)(=O)N1Cc1ccccc1	200 µM	> 20 µM	15 µM	> 10 µM	88 µM	12 µM	> 10 µM	> 20 µM	> 20 µM	27.9 µM	> 20 µM
O=C1c2ccccc2N(Cc2ccccc2)S(=O)(=O)N1COCc1ccccc1	49 µM	> 12 µM		15 µM	> 98 µM		20 µM		> 12 µM	100 µM	> 12 µM
O=C1c2ccccc2N(COCc2ccccc2)S(=O)(=O)N1Cc1ccccc1	122 µM		20 µM	> 8 µM	> 122 µM		> 8 µM	> 12 µM	> 12 µM	25 µM	
O=C1c2ccccc2N(Cc2ccc(Cl)c(Cl)c2)S(=O)(=O)N1Cc1ccccc1	200 µM	> 50 µM	3.3 µM	> 2 µM	> 200 µM	3.5 µM	> 2 µM	4.5 µM	27 µM	16.4 µM	> 50 µM
Nc1ccn(C[C@@H](CO)OCP(=O)(O)O)c(=O)n1 [CIDOFOVIR]	> 159 µM		0.58 µM		317 µM	1.3 µM					
O=C1c2ccccc2N(Cc2cccc(Cl)c2)S(=O)(=O)N1Cc1ccccc1	> 5 µM	> 50 µM	> 5 µM	5.5 µM	> 200 µM	> 5 µM	> 10 µM		30 µM	21.3 µM	> 50 µM
O=C1c2ccccc2N(Cc2ccccc2)S(=O)(=O)N1Cc1ccc(Cl)cc1	20 µM	2.6 µM	3 µM	5 µM	121 µM	3.5 µM	> 10 µM	2.6 µM	10 µM	27.8 µM	8.2 µM
O=C1c2ccccc2N(Cc2ccc(Cl)cc2)S(=O)(=O)N1Cc1ccccc1	> 5 µM	18 µM	4 µM	6.5 µM	> 200 µM	3 µM	8 µM	2.4 µM	11 µM	19.7 µM	22 µM
